According to ChEMBL document CHEMBL1153904, “FR290581, a novel sordarin derivative: synthesis and antifungal activity” (Bioorg Med Chem Lett, 2009):
≈ marks a conversion by molar mass, not a printed value.

Key:
[1] = system: Candida albicans; test: Antifungal activity against fluconazole-resistant Candida albicans 22009; assay type: functional
[2] = system: Candida parapsilosis; test: Antifungal activity against Candida parapsilosis ATCC 22019; assay type: functional; conditions: Lodderomyces parapsilosis
How it was run: (§1)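 Read-out is the minimum inhibitory concentration, in µg/mL.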

[3] = system: Aspergillus fumigatus; test: Antifungal activity against Aspergillus fumigatus ATCC 204305; assay type: functional; how it was run: as §1
[4] = system: Candida albicans; test: Antifungal activity against Candida albicans FP633 in po dosed ICR mouse assessed as kidney burden per gram of tissue at 20 mg/kg, po after 24 hrs of inoculation; assay type: functional
How it was run: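 Mouse systemic C. albicans infection, oral dosing, n = 5 per group. Kidney fungal burden was read as log cfu per g kidney at 24 h after inoculation and expressed as the change relative to the 0 h control. Significance was tested against the 0 h control by Dunnett comparison.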

[5] = system: Nakaseomyces glabratus; test: Antifungal activity against Candida glabrata ATCC 90030; assay type: functional; how it was run: as §1
[6] = system: Candida tropicalis; test: Antifungal activity against Candida tropicalis 21005; assay type: functional; how it was run: as §1
[7] = system: Candida albicans; test: Antifungal activity against Candida albicans ATCC 90028; assay type: functional
[8] = system: Cryptococcus neoformans; test: Antifungal activity against Cryptococcus neoformans TIMM 0354; assay type: functional; how it was run: as §1
[9] = system: Candida albicans; test: Antifungal activity against Candida albicans […] in ICR mouse serum drug administered po twice a day; assay type: functional
How it was run: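 MIC measured in mouse serum, in µg/mL.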

[10] = system: Candida albicans; test: Antifungal activity against Candida albicans FP633 in po dosed ICR mouse candidiasis model treated after 1 hr post infection for 4 days; assay type: functional
How it was run: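 ED50 (mg/kg) determined in a mouse systemic candidiasis model, with compound given orally.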

[11] = Cmax in mouse at 2 mg/kg, po; assay type: ADME, organism-based; design: dose 2 mg/kg, route oral; conditions: in vivo
How it was run: (§2)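 Mice received a single oral dose of 2 mg/kg. Cmax is reported in µg/mL and half-life in hours.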

[12] = Half life in mouse at 2 mg/kg, po; assay type: ADME, organism-based; design: dose 2 mg/kg, route oral; conditions: in vivo; how it was run: as §2

| Structure (SMILES) | MIC [1] | MIC [2] | MIC [3] | deltalog10CFU [4] | MIC [5] | MIC [6] | MIC [7] | MIC [8] | MIC [9] | ED50 [10] | Cmax [11] | half-life [12] |
| --- | --- | --- | --- | --- | --- | --- | --- | --- | --- | --- | --- | --- |
| OC(Cn1cncn1)(Cn1cncn1)c1ccc(F)cc1F [FLUCONAZOLE] | 128 µg/mL (≈ 418 µM) | 1 µg/mL (≈ 3.27 µM) | > 128 µg/mL | -0.19 | 16 µg/mL (≈ 52.2 µM) | 0.25 µg/mL (≈ 0.816 µM) | 0.125 µg/mL (≈ 0.408 µM) | 0.25 µg/mL (≈ 0.816 µM) |  |  |  |  |
| CO[C@H]1[C@@H](O)[C@H](O)[C@H](OC[C@@]23C[C@@H]4[C@H](C)CC[C@H]4[C@@]4(C=O)CC2C=C(C(C)C)[C@@]34C(=O)O)O[C@@H]1C [SORDARIN] | 64 µg/mL (≈ 130 µM) | > 128 µg/mL | > 128 µg/mL |  | 64 µg/mL (≈ 130 µM) | 64 µg/mL (≈ 130 µM) | 32 µg/mL (≈ 65 µM) | > 128 µg/mL | 32 µg/mL (≈ 65 µM) | > 40 mg/kg | 20 ng/mL | 0.33 h |
| CCCC[C@@H]1C[C@H](C23C[C@@H]4[C@H](C)CC[C@H]4[C@@]4(C=O)CC2C=C(C(C)C)[C@@]34C(=O)O)O[C@H]1CN1CCC(N2C[C@@H](C)O[C@@H](C)C2)CC1 | 0.5 µg/mL (≈ 0.783 µM) | 8 µg/mL (≈ 12.5 µM) | 128 µg/mL (≈ 200 µM) | -1.09 | 1 µg/mL (≈ 1.57 µM) | 0.5 µg/mL (≈ 0.783 µM) | 0.5 µg/mL (≈ 0.783 µM) | 4 µg/mL (≈ 6.26 µM) | 0.25 µg/mL (≈ 0.391 µM) | 2 mg/kg | 1000 ng/mL | 3.4 h |
